ChEMBL document CHEMBL1944509, “Methyl-monofluorination of ibuprofen selectively increases its inhibitory activity toward cyclooxygenase-1 leading to enhanced analgesic activity and reduced gastric damage in vivo” (Bioorg Med Chem Lett, 2011)

Key:
[1] = Drug level in ICR mouse brain at 10 mg/kg, po after 6 hrs by HPLC/MS/MS analysis; type: ADME, organism-based; set-up: dose 10 mg/kg, route oral; details: read-out: Drug uptake
[2] = Drug level in ICR mouse brain at 5 mg/kg, iv after 4 hrs by HPLC/MS/MS analysis; type: ADME, organism-based; set-up: dose 5 mg/kg, route intravenous; details: read-out: Drug uptake
[3] = system: Rattus norvegicus; assay: Antiinflammatory activity in Wistar albino rat assessed as inhibition of carrageenan-induced paw edema at 30 mg/kg, ig administered 1 hr before carrageenan challenge measured after 4 hrs post carrageenan challenge by plethysmometer; type: functional; details: po, route intragastric
Outline: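 Male Wistar rats (140–160 g), three groups of eight; drug as 0.5% CMC suspension i.g., controls given CMC only. 1 h later, 0.1 ml of 0.1% carrageenan in 0.9% NaCl injected sub-plantar into right hind paw. Paw volume read by plethysmometer hourly to 6 h and at 24 h; inhibition % = (Vc − Vt)/Vc × 100 from mean volume increases; mean ± SEM.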

[4] = system: Mus musculus; assay: Analgesic activity in Swiss albino mouse assessed as inhibition of acetic acid-induced writhing at 33.6 mg/kg, ig administered 1 hr before acetic acid challenge measured 10 mins post acetic acid challenge; type: functional; details: po, route intragastric
Outline: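 Male Swiss albino mice (22–24 g), three groups, n = 8; drug suspended in 0.5% CMC given i.g. (0.3 ml/10 g) 1 h before i.p.-unspecified injection of 1% (v/v) acetic acid at 0.1 ml/10 g. Writhes counted for 10 min starting 10 min after acetic acid; activity as percent decrease in writhing versus vehicle control; mean ± SEM, ANOVA then t-test.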

[5] = molecular target: Prostaglandin G/H synthase 1 (Homo sapiens, UniProt P23219); assay: Inhibition of COX1 in human HEL 92.1.7 cells assessed as thromboxane B2 production incubated for 30 mins before arachidonic acid addition measured after 15 mins by ELISA; type: cell-based
Outline: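 HEL92.1.7 cells at 10⁸/ml in fresh medium, incubated with drug (10⁻⁶–10 μM range) for 30 min at 37 °C. TXB₂ is measured in cell-free supernatant by ELISA and expressed as a ratio to vehicle-only cultures; mean ± SD; IC50 from the concentration–response curve.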

[6] = molecular target: T1, Prostaglandin G/H synthase 1 (Ovis aries, UniProt P05979); assay: Inhibition of ovine COX1 by EIA
T1 sequence (P05979 whole entry): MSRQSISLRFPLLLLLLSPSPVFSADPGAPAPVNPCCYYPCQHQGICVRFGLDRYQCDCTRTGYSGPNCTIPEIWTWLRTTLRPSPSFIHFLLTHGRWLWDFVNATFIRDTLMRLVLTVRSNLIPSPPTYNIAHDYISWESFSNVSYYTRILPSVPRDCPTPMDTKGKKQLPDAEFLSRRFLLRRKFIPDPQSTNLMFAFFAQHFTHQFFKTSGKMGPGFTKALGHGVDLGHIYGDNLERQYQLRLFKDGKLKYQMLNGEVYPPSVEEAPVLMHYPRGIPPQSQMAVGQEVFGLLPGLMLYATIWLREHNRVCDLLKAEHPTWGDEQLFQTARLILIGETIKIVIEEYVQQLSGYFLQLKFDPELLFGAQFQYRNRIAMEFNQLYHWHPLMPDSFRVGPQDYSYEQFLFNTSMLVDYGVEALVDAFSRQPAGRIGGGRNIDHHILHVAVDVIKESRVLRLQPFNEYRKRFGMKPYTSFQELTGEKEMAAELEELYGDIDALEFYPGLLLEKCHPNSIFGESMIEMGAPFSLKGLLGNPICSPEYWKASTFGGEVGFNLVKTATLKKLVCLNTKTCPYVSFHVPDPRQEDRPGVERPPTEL

Prostaglandin G/H synthase 1 (Homo sapiens, UniProt P23219), sequence (P23219 whole entry): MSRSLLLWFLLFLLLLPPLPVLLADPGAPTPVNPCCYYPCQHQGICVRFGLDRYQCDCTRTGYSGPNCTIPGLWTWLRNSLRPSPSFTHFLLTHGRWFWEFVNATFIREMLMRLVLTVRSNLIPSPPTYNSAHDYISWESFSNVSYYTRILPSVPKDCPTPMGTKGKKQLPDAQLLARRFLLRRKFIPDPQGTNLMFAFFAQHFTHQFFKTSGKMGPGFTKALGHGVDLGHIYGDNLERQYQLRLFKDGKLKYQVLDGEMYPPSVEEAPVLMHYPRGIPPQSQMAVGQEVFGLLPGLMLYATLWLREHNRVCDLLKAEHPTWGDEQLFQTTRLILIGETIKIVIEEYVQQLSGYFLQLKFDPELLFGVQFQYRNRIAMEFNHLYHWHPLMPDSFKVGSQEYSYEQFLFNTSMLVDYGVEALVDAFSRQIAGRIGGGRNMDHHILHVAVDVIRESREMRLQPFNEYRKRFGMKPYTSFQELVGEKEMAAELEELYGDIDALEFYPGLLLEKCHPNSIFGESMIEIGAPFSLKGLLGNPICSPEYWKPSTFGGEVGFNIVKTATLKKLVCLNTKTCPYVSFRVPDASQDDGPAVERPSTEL

Row | SMILES | concentration at 6 h [1] | concentration at 4 h [2] | inhibition in vivo at 30 mg/kg [3] | inhibition in vivo at 33.6 mg/kg [4] | IC50 [5] | inhibition [5] | IC50 [6]
1 | CC(C)Cc1ccc([C@H](C)C(=O)O)cc1 [DEXIBUPROFEN] | 43.1 ng/g | 41.5 ng/g | 29.5% | – | – | – | –
2 | CC(C)Cc1ccc([C@H](CF)C(=O)O)cc1 | – | – | – | 50% | 1.23 nM | Dose-dependent effect | 500 nM
